Here are results for four molecules from ChEMBL document CHEMBL1132369, “Synthesis of 1-(2-aminophenyl)isoquinolines and the biological activity of their cis-dichloro platinum(II) complexes” (J Med Chem, 1999).

Assay [1] concerns L1210. The assay can be described thus: Compound was evaluated for inhibition of DNA synthesis during 48 hours with L1210 murine leukemia cells. The assay is classed as functional, cell-based, Mus musculus. Summed up:
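Log-phase L1210 cells, cultured and treated as in the growth assay (5 × 10^4 cells/mL, 48 h total exposure; Pt complexes from DMSO, final 0.5%). At 42 h, 0.5 μCi [6-3H]thymidine was added and incubation continued 6 h. Cells were harvested onto glass-fibre filters, washed twice with water, and counted by liquid scintillation. IC50 is for inhibition of thymidine incorporation.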

Assay [2] relates to L1210. Nature of the assay: Compound was evaluated for growth inhibition during 48 hours with L1210 murine leukemia cells. The assay is classed as functional, cell-based, Mus musculus. Summed up: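 L1210 mouse leukemia cells grown in suspension in DMEM with 10% FCS, 2 mM glutamine, streptomycin and penicillin, at 37 °C in 5% CO2. Log-phase cells at 5 × 10^4 cells/mL were exposed to a range of concentrations for 48 h. Pt complexes came from DMSO stocks, pre-held 30 min at 40 °C, final DMSO 0.5%; ligand hydrochlorides were given in water. Cells were counted by haemocytometer, inhibition taken as % of untreated control, and IC50 interpolated from a log-linear plot. At least two independent duplicates were run.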

As usually defined, the IC50 is the concentration that inhibits the measured activity by half. A higher IC50 goes with lower potency.

In the case of `COc1cc2c(cc1OC)C(c1ccccc1N)NCC2` (stereo not drawn), the IC50 in the assay on L1210 [1] (Mus musculus, L1210, 48 h) is 90 µM; with L1210 [2] (Mus musculus, L1210, 48 h) it was 141 µM.

As for `COc1ccc(N)c(C2NCCc3cc(OC)c(OC)cc32)c1` (stereo not drawn), the IC50 came to 100 µM in the assay on L1210 [1] (Mus musculus, L1210, 48 h) and 97 µM with L1210 [2] (Mus musculus, L1210, 48 h).

With “[1-(2-Amino-5-methoxyphenyl)-6,7-dimethoxy-1,2,3,4-tetrahydroisoquinoline]dichloroplatinum (II)”, the values for the IC50 with L1210 [1] (l1210) and with L1210 [2] (l1210) were 1.4 µM and 0.95 µM, respectively.

For the molecule “[1-(2-Aminophenyl)-6,7-dimethoxyisoquinoline]dichloroplatinum (II)”, the IC50 turned out to be 20 µM in the assay on L1210 [1] (l1210) and 9.7 µM in the assay with L1210 [2] (l1210).
